# Laboratory results published in ChEMBL document CHEMBL5712912, “Abnormal overexpression of G9a in melanoma cells promotes cancer progression via upregulation of the Notch1 signaling pathway” (Aging (Albany NY), 2020).
# The source made the active and inactive calls. No cut-off for these calls is given here.
# How the values were obtained:
# A-375 [1] = experiment: Induction of apoptosis in human A-375 cells overexpressing […] assessed as necrotic cells by Annexin V-FITC/PI staining based flow cytometry (Rvb-1.34%); assay type: functional; details: dose 2 µM
# A-375 [2] = experiment: Induction of apoptosis in human A-375 cells overexpressing […] assessed as late apoptotic cells by Annexin V-FITC/PI staining based flow cytometry (Rvb-3.10%); assay type: functional; details: dose 2 µM
# A-375 [3] = experiment: Induction of apoptosis in human A-375 cells overexpressing […] assessed as live cells by Annexin V-FITC/PI staining based flow cytometry (Rvb-95.1%); assay type: functional; details: dose 2 µM
# A-375 [4] = experiment: Induction of apoptosis in human A-375 cells overexpressing […] assessed as early apoptotic cells by Annexin V-FITC/PI staining based flow cytometry (Rvb-0.43%); assay type: functional; details: dose 2 µM
# A-375 [5] = experiment: Induction of apoptosis in human A-375 cells assessed as increase in cleaved Caspase-3 expression at 2 uM by Western blot analysis; assay type: functional, cell-based
# A-375 [6] = experiment: Induction of apoptosis in human A-375 cells assessed as reduction in Bcl-2 expression at 2 uM by Western blot analysis; assay type: functional, cell-based
# A-375 [7] = experiment: Induction of apoptosis in human A-375 cells overexpressing NICD assessed as increase in cleaved Caspase-3 expression at 2 uM by Western blot analysis; assay type: functional, cell-based
# A-375 [8] = experiment: Induction of apoptosis in human A-375 cells overexpressing NICD assessed as reduction in Bcl-2 expression at 2 uM by Western blot analysis; assay type: functional, cell-based
# A-375 [9] = experiment: Antitumor activity against human A-375 cells xenografted in nude mouse assessed as tumor growth inhibition at 5 mg/kg, ip administered every other day for 10 days measured post-last dose by caliper method; assay type: functional, organism-based; details: time 10.0 day
# In short: (§1)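 Male nude mice, 6 weeks old, were given A375 cells (2X 106) subcutaneously. After one week, animals with palpable xenografts were randomised into two groups: DMSO vehicle, or compound at 5 mg/kg i.p. every other day for 10 days. Tumour volume was measured, and body weight was monitored.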
# [10] = Toxicity in human A-375 cells xenografted nude mouse assessed as change in body weight at 5 mg/kg, ip administered every other day for 10 days and measured during compound dosing; assay type: organism-based; details: in vivo, 240 h, time 10 day; in short: as §1
# [11] = target: T1, Histone-lysine N-methyltransferase EHMT2 (Homo sapiens) (UniProt Q96KQ7); experiment: Inhibition of G9a in human A-375 cells assessed as reduction in AKT phosphorylation at 2 uM by Western blot analysis; assay type: cell-based
# T1 sequence (whole entry): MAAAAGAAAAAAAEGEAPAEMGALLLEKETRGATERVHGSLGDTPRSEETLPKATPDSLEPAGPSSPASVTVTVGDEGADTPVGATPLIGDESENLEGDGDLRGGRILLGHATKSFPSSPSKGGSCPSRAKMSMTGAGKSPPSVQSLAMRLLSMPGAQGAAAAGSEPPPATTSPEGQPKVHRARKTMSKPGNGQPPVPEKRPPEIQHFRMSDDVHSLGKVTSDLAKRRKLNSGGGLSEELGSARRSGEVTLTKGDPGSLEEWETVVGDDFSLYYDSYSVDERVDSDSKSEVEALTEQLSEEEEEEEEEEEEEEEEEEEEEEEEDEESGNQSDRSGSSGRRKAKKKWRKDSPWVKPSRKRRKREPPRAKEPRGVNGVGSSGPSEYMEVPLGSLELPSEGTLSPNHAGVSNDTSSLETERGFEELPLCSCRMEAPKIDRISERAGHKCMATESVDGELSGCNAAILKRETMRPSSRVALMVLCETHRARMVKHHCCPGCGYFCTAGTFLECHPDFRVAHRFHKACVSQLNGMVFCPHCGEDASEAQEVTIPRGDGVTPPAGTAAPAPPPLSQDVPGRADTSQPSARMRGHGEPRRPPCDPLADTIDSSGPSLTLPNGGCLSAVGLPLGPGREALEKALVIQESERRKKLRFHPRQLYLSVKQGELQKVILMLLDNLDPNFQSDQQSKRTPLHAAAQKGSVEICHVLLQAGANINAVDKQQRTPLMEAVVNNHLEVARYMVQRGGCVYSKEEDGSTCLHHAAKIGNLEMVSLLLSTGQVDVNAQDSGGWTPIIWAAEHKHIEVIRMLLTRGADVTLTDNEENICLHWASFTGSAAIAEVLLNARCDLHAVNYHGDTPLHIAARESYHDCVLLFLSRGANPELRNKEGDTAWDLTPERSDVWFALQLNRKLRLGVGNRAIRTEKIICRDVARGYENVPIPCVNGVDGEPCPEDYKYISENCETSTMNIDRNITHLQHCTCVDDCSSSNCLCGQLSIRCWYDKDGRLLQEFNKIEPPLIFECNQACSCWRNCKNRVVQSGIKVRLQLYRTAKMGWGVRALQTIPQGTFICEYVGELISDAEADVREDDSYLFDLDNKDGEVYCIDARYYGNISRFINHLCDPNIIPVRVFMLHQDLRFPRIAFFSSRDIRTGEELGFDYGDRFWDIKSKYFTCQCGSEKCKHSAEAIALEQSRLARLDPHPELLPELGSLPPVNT
# [12] = target: T1, Histone-lysine N-methyltransferase EHMT2 (Homo sapiens); experiment: Inhibition of G9a in human M14 cells assessed as reduction in AKT phosphorylation at 2 uM by Western blot analysis; assay type: cell-based
# [13] = target: T1, Histone-lysine N-methyltransferase EHMT2 (Homo sapiens); experiment: Inhibition of G9a in human A-375 cells overexpressing NICD assessed as reduction in AKT phosphorylation at 2 uM by Western blot analysis; assay type: cell-based
# [14] = target: T1, Histone-lysine N-methyltransferase EHMT2 (Homo sapiens); experiment: Inhibition of G9a in human M14 cells overexpressing NICD assessed as reduction in AKT phosphorylation at 2 uM by Western blot analysis; assay type: cell-based
# M14 [15] = experiment: Induction of apoptosis in human M14 cells assessed as increase in cleaved Caspase-3 expression at 2 uM by Western blot analysis; assay type: functional, cell-based
# M14 [16] = experiment: Induction of apoptosis in human M14 cells assessed as reduction in Bcl-2 expression at 2 uM by Western blot analysis; assay type: functional, cell-based
# M14 [17] = experiment: Induction of apoptosis in human M14 cells overexpressing NICD assessed as increase in cleaved Caspase-3 expression at 2 uM by Western blot analysis; assay type: functional, cell-based
# M14 [18] = experiment: Induction of apoptosis in human M14 cells overexpressing NICD assessed as reduction in Bcl-2 expression at 2 uM by Western blot analysis; assay type: functional, cell-based
# M14 [19] = experiment: Induction of apoptosis in human M14 cells assessed as necrotic cells at 2 uM by Annexin V-FITC/PI staining based flow cytometry (reference value: 1.34%); assay type: functional
# M14 [20] = experiment: Induction of apoptosis in human M14 cells assessed as late apoptotic cells at 2 uM by Annexin V-FITC/PI staining based flow cytometry (reference value: 3.10%); assay type: functional
# M14 [21] = experiment: Induction of apoptosis in human M14 cells assessed as live cells at 2 uM by Annexin V-FITC/PI staining based flow cytometry (reference value: 95.1%); assay type: functional
# M14 [22] = experiment: Induction of apoptosis in human M14 cells assessed as early apoptotic cells at 2 uM by Annexin V-FITC/PI staining based flow cytometry (reference value: 0.43%); assay type: functional
# M14 [23] = experiment: Induction of apoptosis in human M14 cells overexpressing NCID assessed as necrotic cells by Annexin V-FITC/PI staining based flow cytometry (Rvb-1.34%); assay type: functional; details: dose 2 µM
# M14 [24] = experiment: Induction of apoptosis in human M14 cells overexpressing NCID assessed as late apoptotic cells by Annexin V-FITC/PI staining based flow cytometry (Rvb-3.10%); assay type: functional; details: dose 2 µM
# M14 [25] = experiment: Induction of apoptosis in human M14 cells overexpressing NCID assessed as live cells by Annexin V-FITC/PI staining based flow cytometry (Rvb-95.1%); assay type: functional; details: dose 2 µM
# M14 [26] = experiment: Induction of apoptosis in human M14 cells overexpressing NCID assessed as early apoptotic cells by Annexin V-FITC/PI staining based flow cytometry (Rvb-0.43%); assay type: functional; details: dose 2 µM
compound,measurement,setting,value
COc1cc2c(NC3CCN(C(C)C)CC3)nc(N3CCC(F)(F)CC3)nc2cc1OCCCN1CCCC1,Activity,A-375 [1],0.76%
same,Activity,A-375 [2],3.59%
same,Activity,A-375 [3],94.9%
same,Activity,A-375 [4],0.75%
same,Activity,A-375 [5],Active
same,Activity,A-375 [6],Active
same,Activity,A-375 [7],inactive
same,Activity,A-375 [8],inactive
same,TGI,A-375 [9],Active
same,Activity,[10],Non-Toxic
same,inhibition,[11],Active
same,inhibition,[12],Active
same,inhibition,[13],inactive
same,inhibition,[14],inactive
same,Activity,M14 [15],Active
same,Activity,M14 [16],Active
same,Activity,M14 [17],inactive
same,Activity,M14 [18],inactive
same,Activity,M14 [19],0.27%
same,Activity,M14 [20],5.17%
same,Activity,M14 [21],89.8%
same,Activity,M14 [22],4.8%
same,Activity,M14 [23],0.76%
same,Activity,M14 [24],3.59%
same,Activity,M14 [25],94.9%
same,Activity,M14 [26],0.75%
